Most compounds without a hit are left out; they make up all but 6.4% or so of the library.
HUVEC inhibit = human endothelial cell proliferation inhibition | hit rate 1.1% among 86,000 | HUVEC proliferation, CellTiter-Glo luminescence, 72 h; hits give low values | viability, % at 10 µM (by protocol);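 active means viability at or below 30%; inactive means viability above 30%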;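 further: 100% = median luminescence of DMSO-only cell control wells on each plate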
H69AR growth 86K = growth inhibitors of human H69AR lung tumor cells | H69AR lung tumor viability, ATP luminescence, 72 h; hits give low values | viability, % at 10 µM | AID 598 | hit rate 6% among 85,000;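 active means viability at or below 40%; inactive means viability above 40%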;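 further: multidrug resistant small cell line overexpressing MRP-1 efflux transporter; 100% = mean luminescence of untreated control wells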
Lung fibro prol = blocks proliferation of human lung fibroblasts | LL 47 human lung fibroblast viability, ATP luminescence; hits give low values | viability, % at 10 µM | hit rate 1.1% among 85,000;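 active means viability at or below 50% in the single dose screen; inactive means viability above 50%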;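 further: compound exposure lasted 72 h before the ATP readout; 100% = median luminescence of untreated cell-only wells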
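Signal: luminescent ATP detection, CellTiter-Glo; assay system: LL 47 human lung fibroblasts; input: 1,150 cells/well; incubation: overnight cell rest, 72 h compound treatment at 37 °C; measure: % viability versus median cells-only luminescence; medium: IMEM growth medium with 15% fetal bovine serum; dosing: compound addition at 0.1% DMSO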
tolC growth inh = growth inhibitors of E. coli BW25113 tolC mutant | OD615 | growth inhibition, % at 10 µM (by protocol) | hit rate 2.2% among 65,000;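 active means growth inhibition at or above a cutoff equal to the mean over every tested compound plus 3 SD, cut at about 60% in these data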;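 further: growth measured after 20 h incubation at 37 °C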
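signal = optical density read at 615 nm | test system = E. coli ΔtolC::kan strain BW25113 | timing = 20 h compound exposure of bacteria at 37 °C | buffer or medium = LB medium plus 50 µg/mL kanamycin | compound dosing = 10 µM final, single dose | evaluation = % inhibition of E. coli growth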
Jurkat tox 60K = reduces viability or proliferation of Jurkat cells; Jurkat E6.1 viability, ATP luminescence, 48 h; inhibition, % at 4 µM; hit rate 1.2% among 56,000;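 active means inhibition above the mean inhibition of all tested compounds plus 3 SD, cut at about 28% in these data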
E coli WT exp = blocks growth of wild type E. coli BW25113; OD600 absorbance; growth inhibition, % at 100 µM; hit rate 0.15% among 98,000; AID 710;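 active means growth inhibition above about 50% at one test dose, limit read from the data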;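 further: growth measured after 20 h incubation at 37 °C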
* = called active by the depositor.

`Cc1ccc(C(=O)Nc2ccc(Cl)cn2)cc1` gave HUVEC inhibit 63, H69AR growth 86K 24*, Lung fibro prol 79, tolC growth inh -13, Jurkat tox 60K 76* and E coli WT exp -3.
For COC(=O)c1c(C)oc2ccc(OC(=O)c3cccs3)cc12 the results were HUVEC inhibit 78, H69AR growth 86K 97, Lung fibro prol 106, tolC growth inh 84*, Jurkat tox 60K -5 and E coli WT exp -15.
Screening CCOC(=O)c1ccc(S(=O)(=O)Nc2ccc3cn[nH]c3c2)cc1 returned HUVEC inhibit 87, H69AR growth 86K 71, Lung fibro prol 95 and E coli WT exp 13.
`CCCCC(=O)Nc1ccc(Cl)cn1` gave HUVEC inhibit 109, H69AR growth 86K 106, Lung fibro prol 103, tolC growth inh -1, Jurkat tox 60K 4 and E coli WT exp 9.
`Cc1cc(NC(=O)CSc2nc3sc(C)c(C)c3c(=O)n2C2CCCC2)no1` gave HUVEC inhibit 45, H69AR growth 86K 15*, Lung fibro prol 15* and E coli WT exp -9.
O=C(NC1CCCC1)c1ccc(S(=O)(=O)N2CCOCC2)cc1 was read as HUVEC inhibit 96, H69AR growth 86K 84, Lung fibro prol 98 and E coli WT exp 3.
c1ccc(Cn2c(CNc3nc4ccccc4n3CCN3CCCCC3)nc3ccccc32)cc1 was read as HUVEC inhibit 15*, H69AR growth 86K 9.6* and Lung fibro prol 64.
`CCOc1ccc(N=CC2=C(O)CC(C)(C)CC2=O)cc1` gave HUVEC inhibit 76, H69AR growth 86K 40*, Lung fibro prol 93, tolC growth inh -2, Jurkat tox 60K -1 and E coli WT exp 1.
Screening CC(=O)c1ccc(OCC(O)CN2CCN(c3ccccn3)CC2)cc1 (configuration not stated) returned HUVEC inhibit 112, H69AR growth 86K 108, Lung fibro prol 95, tolC growth inh -8, Jurkat tox 60K 1 and E coli WT exp 1.
Screening Cc1onc(-c2ccccc2Cl)c1C(=O)N1CCN(C(=O)c2ccco2)CC1 returned HUVEC inhibit 95, H69AR growth 86K 95, Lung fibro prol 101, tolC growth inh -8, Jurkat tox 60K 1 and E coli WT exp 2.
Screening CCOC(=O)N1CCC(n2c(=S)[nH]c3cc(OC)c(OC)cc3c2=O)CC1 returned HUVEC inhibit 98, H69AR growth 86K 34*, Lung fibro prol 104, tolC growth inh -5 and E coli WT exp -5.
`Cc1cc(O)c2c(-c3ccccc3)cc(=O)oc2c1` gave HUVEC inhibit 62, H69AR growth 86K 39*, Lung fibro prol 87, tolC growth inh 5, Jurkat tox 60K 1 and E coli WT exp 2.
`Cn1c(=O)c2c3c(sc2n2c(SCc4ccccc4)nnc12)CCCC3` gave tolC growth inh -14.
`CCOC(=O)c1cnc(SCc2nc(N)nc(Nc3ccccc3OC)n2)nc1N` gave HUVEC inhibit 113, H69AR growth 86K 97, Lung fibro prol 102 and E coli WT exp 2.
For O=C(COc1cccc(OC(F)F)c1)Nc1ccc(SC(F)F)cc1 the results were tolC growth inh 70* and E coli WT exp 5.
CCCCN(Cc1cc2cc(OC)ccc2[nH]c1=O)C(=O)COc1ccccc1 was read as HUVEC inhibit 93, H69AR growth 86K 39*, Lung fibro prol 104, tolC growth inh -16 and Jurkat tox 60K -4.
For CCOC(=O)C1=C(c2ccccc2)Nc2ncnn2C1c1ccc(OC)c(OC)c1OC (configuration not stated) the results were E coli WT exp 4.
Screening CC(C)Cn1c(=O)c(C(=O)NCc2ccccn2)c(O)c2ccccc21 returned HUVEC inhibit 84, H69AR growth 86K 29*, Lung fibro prol 92, tolC growth inh -3, Jurkat tox 60K 0 and E coli WT exp 13.
`CCOc1cc(S(=O)(=O)NCc2ccccn2)c(C)cc1C` gave tolC growth inh 5, Jurkat tox 60K 0 and E coli WT exp 7.
Screening Cc1cccc(C(C)(C)C)c1OCCn1ccnc1 returned HUVEC inhibit 112, H69AR growth 86K 94, Lung fibro prol 100, tolC growth inh 92*, Jurkat tox 60K 9 and E coli WT exp 14.
Screening Cc1ccc2cc(CN(Cc3ccccc3)Cc3nnnn3C3CCCC3)c(=O)[nH]c2c1 returned HUVEC inhibit 74, H69AR growth 86K 5.0*, Lung fibro prol 108, tolC growth inh 73*, Jurkat tox 60K 3 and E coli WT exp -18.
Cc1cc(=O)[nH]c(N=N/C(=N/Nc2ccccc2C)c2ccccc2)n1 was read as HUVEC inhibit 12*, H69AR growth 86K 26*, Lung fibro prol 24* and E coli WT exp -18.
`Cc1nn(-c2nc3ccccc3s2)c(C)c1Oc1ccccc1O` gave HUVEC inhibit 84, H69AR growth 86K 77, Lung fibro prol 85, tolC growth inh 28, Jurkat tox 60K 28* and E coli WT exp -6.
`CS(=O)(=O)N(CC(=O)Nc1cccc(F)c1)Cc1ccccc1` gave HUVEC inhibit 98, H69AR growth 86K 87, Lung fibro prol 102, tolC growth inh -5, Jurkat tox 60K 4 and E coli WT exp 6.
`Cc1ccc(Cl)cc1NC(=O)CC(O)(C(F)(F)F)C(F)(F)F` gave HUVEC inhibit 48, H69AR growth 86K 4.5*, Lung fibro prol 59, tolC growth inh 99*, Jurkat tox 60K 10 and E coli WT exp 31.
`Cc1cc(NCCN2CCOCC2)n2nc(C)c(-c3ccc(Cl)cc3)c2n1` gave HUVEC inhibit 48, H69AR growth 86K 12*, Lung fibro prol 74, tolC growth inh 14, Jurkat tox 60K 3 and E coli WT exp -4.
C[C@]12CC[C@@H]3c4ccc(O)cc4CC[C@H]3[C@@H]1CC[C@@H]2OC(=O)CCC(=O)O was read as HUVEC inhibit 83, H69AR growth 86K 93, Lung fibro prol 107 and tolC growth inh 10.
O=C(CC(SCc1ccco1)c1ccc(O)cc1)c1cccs1 (configuration not stated) was read as HUVEC inhibit 74, H69AR growth 86K 13*, Lung fibro prol 86, tolC growth inh 24, Jurkat tox 60K 25 and E coli WT exp 13.
Screening CC1Cc2ccccc2N1C(=O)c1cc2c(=O)n3ccccc3nc2n1C (configuration not stated) returned HUVEC inhibit 52, H69AR growth 86K 13*, Lung fibro prol 92, tolC growth inh 17, Jurkat tox 60K 28 and E coli WT exp -3.
Screening O=C(COC(=O)CCc1ccccc1)Nc1ncc(Cl)cc1Cl returned E coli WT exp 1.
Screening N#CC1=C(N)SC(N)=C(C#N)C1CCC1CCCCC1 returned HUVEC inhibit 68, H69AR growth 86K 85, Lung fibro prol 93, tolC growth inh 99*, Jurkat tox 60K 16 and E coli WT exp 8.
For Cn1c(SCC(=O)Nc2ccc(N3CCOCC3)cc2)nnc1-c1ccccc1 the results were HUVEC inhibit 15*, H69AR growth 86K 86, Lung fibro prol 105, tolC growth inh -5, Jurkat tox 60K -5 and E coli WT exp -2.

Compound activity: PubChem BioAssay, several laboratories
